Measured values taken from ChEMBL document CHEMBL4390653, “Potential anti-herpes and cytotoxic action of novel semisynthetic digitoxigenin-derivatives” (Eur J Med Chem, 2019).

Key:
[1] = Cytotoxicity against African green monkey Vero cells assessed as reduction in cell viability after 48 hrs by SRB assay; format: cell-based; conditions: chlorocebus sabaeus
Outline: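 Vero cells in MEM with 10% FBS, seeded at 2.5 × 10^4 cells/well. Exposed to a range of concentrations for 48 h at 37 °C, 5% CO2, then sulforhodamine B total-protein staining. CC50 is the concentration reducing viability by 50% versus untreated controls, from nonlinear regression; mean ± SD of three independent experiments.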

Human alphaherpesvirus 2 = assay: (§1) Antiviral activity against Herpes simplex virus 2-333 infected in African green monkey Vero cells assessed as inhibition of viral replication after 48 hrs by naphthol blue-black staining-based plaque reduction assay; format: functional, organism-based; conditions: Human alphaherpesvirus 2, 333, Vero
Outline: (§2)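 Vero cells in MEM with 10% FBS, 37 °C, 5% CO2. Confluent monolayers (2.5 × 10^5 cells/well) infected with about 100 PFU for 1 h at 37 °C. Non-cytotoxic concentrations were added after infection. Cells were then PBS-washed and overlaid with MEM plus 1.5% carboxymethylcellulose, with or without compound, for 48 h. Fixed, naphthol blue-black stained, plaques counted under a stereomicroscope. IC50 versus untreated controls by nonlinear regression; mean of three independent experiments.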

HCT-8 = assay: Cytotoxicity against human HCT8 cells assessed as inhibition of cell viability after 48 hrs by SRB assay; format: functional, cell-based; conditions: HCT-8, 48 h
Outline: (§3)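 Cells seeded at 2.5 × 10^4 per well and exposed to a concentration range for 48 h, then SRB total-protein stain. PC3 grown in phenol-red-free DMEM with 1% glutamine; LNCaP in phenol-red-free RPMI 1640 with glutamine and non-essential amino acids. HCT-8 and H460 in RPMI 1640. MRC-5 (plus glutamine and non-essential amino acids) and primary gingival fibroblasts in DMEM. All media had 10% FBS, 37 °C, 5% CO2. Paclitaxel was the reference. IC50 versus untreated controls by nonlinear regression, three independent experiments.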

[2] = as §1, with “Selectivity index, ratio of Cytotoxicity against African green monkey Vero cells assessed as reduction in cell viability after 48 hrs by SRB assay to Antiviral” for “Antiviral”; format: toxicity; conditions: Vero cells infected with HSV-2 333, read-out: Ratio CC50/IC50
Outline: (§4)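 Selectivity index = CC50 in Vero cells (SRB, 48 h) divided by plaque-reduction IC50 for the same virus strain.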

LNCaP = assay: Cytotoxicity against human LNCAP cells assessed as inhibition of cell viability after 48 hrs by SRB assay; format: functional, cell-based; outline: as §3
Human alphaherpesvirus 1 [3] = assay: Antiviral activity against acyclovir-resistant Herpes simplex virus 1 29-R infected in African green monkey Vero cells assessed as inhibition of viral replication after 48 hrs by naphthol blue-black staining-based plaque reduction assay; format: functional, organism-based; conditions: Human alphaherpesvirus 1, 29-R, Vero, 48 h; read-out: IC50; outline: as §2
MRC5 = assay: Cytotoxicity against human MRC5 cells assessed as inhibition of cell viability after 48 hrs by SRB assay; format: cell-based; conditions: MRC5, 48 h; outline: as §3
NCI-H460 = assay: Cytotoxicity against human H460 cells assessed as inhibition of cell viability after 48 hrs by SRB assay; format: functional, cell-based; conditions: NCI-H460, 48 h; outline: as §3
[4] = Cytotoxicity against human HGF cells assessed as inhibition of cell viability after 48 hrs by SRB assay; format: cell-based; outline: as §3
[5] = (§5) Selectivity index, ratio of Cytotoxicity against African green monkey Vero cells assessed as reduction in cell viability after 48 hrs by SRB assay to Antiviral activity against acyclovir-sensitive Herpes simplex virus 1 KOS infected in African green monkey Vero cells assessed as inhibition of viral replication after 48 hrs by naphthol blue-black staining-based plaque reduction assay; format: toxicity; conditions: Vero cells infected with HSV-1 KOS, read-out: Ratio CC50/IC50; outline: as §4
PC-3 = assay: Cytotoxicity against human PC3 cells assessed as inhibition of cell viability after 48 hrs by SRB assay; format: functional, cell-based; conditions: PC-3, 48 h; outline: as §3
A549 = assay: Cytotoxicity against human A549 cells assessed as inhibition of cell viability after 48 hrs by SRB assay; format: functional, cell-based; conditions: A549, 48 h
[6] = as §5, with “acyclovir-resistant” for “acyclovir-sensitive”, “29-R” for “KOS”; format: toxicity; conditions: Vero cells infected with HSV-1 29-R, read-out: Ratio CC50/IC50; outline: as §4
Human alphaherpesvirus 1 [7] = assay: Antiviral activity against acyclovir-sensitive Herpes simplex virus 1 KOS infected in African green monkey Vero cells assessed as inhibition of viral replication after 48 hrs by naphthol blue-black staining-based plaque reduction assay; format: functional, organism-based; conditions: Human alphaherpesvirus 1, strain KOS; outline: as §2
[8] = Inhibition of porcine cortex Na+/K+-ATPase alpha1/2/3 subunit using ATP as substrate preincubated for 30 mins followed by substrate addition and measured after 30 mins by malachite green reagent-based assay; design: species or system Sus scrofa

C[C@]12CC[C@H](O)C[C@H]1CC[C@@H]1[C@@H]2CC[C@]2(C)[C@@H](C3=CC(=O)OC3)CC[C@]12O [DIGITOXIGENIN]
CC50 at 48 h [1]: 27.5 µM
IC50 (Human alphaherpesvirus 2): 3.23 µM
IC50 (HCT-8): 2.48 µM
selectivity ratio at 48 h [2]: 8.53
IC50 (LNCaP): 3.7 µM
IC50 (Human alphaherpesvirus 1 [3]): 1.02 µM
IC50 (MRC5): 1.16 µM
IC50 (NCI-H460): 0.92 µM
IC50 [4]: 1.47 µM
selectivity ratio at 48 h [5]: 25.3
IC50 (PC-3): 2.41 µM
IC50 (A549): 1.68 µM
selectivity ratio at 48 h [6]: 27
IC50 (Human alphaherpesvirus 1 [7]): 1.09 µM

CC(=O)OC[C@H]1O[C@H](O[C@H]2[C@H](OC(C)=O)[C@@H](OC(C)=O)[C@H](OCc3cn([C@H]4CC[C@@]5(C)[C@H](CC[C@@H]6[C@@H]5CC[C@]5(C)[C@@H](C7=CC(=O)OC7)CC[C@]65O)C4)nn3)O[C@@H]2COC(C)=O)[C@H](OC(C)=O)[C@@H](OC(C)=O)[C@@H]1OC(C)=O
CC50 at 48 h [1]: 181 µM
IC50 (Human alphaherpesvirus 2): 9.75 µM
IC50 (HCT-8): 9.51 µM
selectivity ratio at 48 h [2]: 18.5
IC50 (LNCaP): 23.8 µM
IC50 (Human alphaherpesvirus 1 [3]): 33.4 µM
selectivity ratio at 48 h [5]: 6.86
IC50 (PC-3): 29.5 µM
IC50 (A549): 12 µM
selectivity ratio at 48 h [6]: 5.42
IC50 (Human alphaherpesvirus 1 [7]): 26.3 µM

C[C@]12CC[C@H](n3cc(CO[C@@H]4O[C@H](CO)[C@@H](O[C@H]5O[C@H](CO)[C@@H](O)[C@H](O)[C@H]5O)[C@H](O)[C@H]4O)nn3)C[C@H]1CC[C@@H]1[C@@H]2CC[C@]2(C)[C@@H](C3=CC(=O)OC3)CC[C@]12O
CC50 at 48 h [1]: 147 µM
IC50 (Human alphaherpesvirus 2): 4.18 µM
IC50 (HCT-8): 5.43 µM
selectivity ratio at 48 h [2]: 35.2
IC50 (LNCaP): 5.24 µM
IC50 (Human alphaherpesvirus 1 [3]): 3.24 µM
selectivity ratio at 48 h [5]: 34.3
IC50 (PC-3): 2.74 µM
IC50 (A549): 2.86 µM
selectivity ratio at 48 h [6]: 45.4
IC50 (Human alphaherpesvirus 1 [7]): 4.29 µM

CC(=O)OC[C@H]1O[C@@H](OCc2cn([C@H]3CC[C@@]4(C)[C@H](CC[C@@H]5[C@@H]4CC[C@]4(C)[C@@H](C6=CC(=O)OC6)CC[C@]54O)C3)nn2)[C@H](OC(C)=O)[C@@H](OC(C)=O)[C@H]1OC(C)=O
CC50 at 48 h [1]: 216 µM
IC50 (HCT-8): 5.91 µM
IC50 (LNCaP): 11.3 µM
IC50 (PC-3): 6.23 µM
IC50 (A549): 3.94 µM

C[C@]12CC[C@H](NC(=O)CNc3ccc(Cl)cc3)C[C@H]1CC[C@@H]1[C@@H]2CC[C@]2(C)[C@@H](C3=CC(=O)OC3)CC[C@]12O
CC50 at 48 h [1]: 314 µM
IC50 (Human alphaherpesvirus 2): 1.4 µM
IC50 (HCT-8): 1.68 µM
selectivity ratio at 48 h [2]: 224
IC50 [8]: 10.8 µM
IC50 (LNCaP): 1.28 µM
IC50 (Human alphaherpesvirus 1 [3]): 1.8 µM
IC50 (NCI-H460): 1.14 µM
selectivity ratio at 48 h [5]: 208
IC50 (PC-3): 1.18 µM
IC50 (A549): 1.38 µM
selectivity ratio at 48 h [6]: 174
IC50 (Human alphaherpesvirus 1 [7]): 1.51 µM

C[C@]12CC[C@H](n3cc(CO[C@@H]4O[C@H](CO)[C@H](O)[C@H](O)[C@H]4O)nn3)C[C@H]1CC[C@@H]1[C@@H]2CC[C@]2(C)[C@@H](C3=CC(=O)OC3)CC[C@]12O
CC50 at 48 h [1]: 290 µM
IC50 (Human alphaherpesvirus 2): 1.24 µM
IC50 (HCT-8): 2.58 µM
selectivity ratio at 48 h [2]: 234
IC50 (LNCaP): 7.49 µM
IC50 (Human alphaherpesvirus 1 [3]): 0.92 µM
selectivity ratio at 48 h [5]: 296
IC50 (PC-3): 2.75 µM
IC50 (A549): 2.19 µM
selectivity ratio at 48 h [6]: 315
IC50 (Human alphaherpesvirus 1 [7]): 0.98 µM

CC(=O)OC[C@H]1O[C@H](OCc2cn([C@H]3CC[C@@]4(C)[C@H](CC[C@@H]5[C@@H]4CC[C@]4(C)[C@@H](C6=CC(=O)OC6)CC[C@]54O)C3)nn2)[C@@H](OC(C)=O)[C@@H](OC(C)=O)[C@@H]1OC(C)=O
CC50 at 48 h [1]: 393 µM
IC50 (Human alphaherpesvirus 2): 4.55 µM
IC50 (HCT-8): 1.9 µM
selectivity ratio at 48 h [2]: 86.4
IC50 [8]: 4.46 µM
IC50 (LNCaP): 3.13 µM
IC50 (Human alphaherpesvirus 1 [3]): 6.01 µM
IC50 (NCI-H460): 1.59 µM
selectivity ratio at 48 h [5]: 39
IC50 (PC-3): 2.92 µM
IC50 (A549): 1.57 µM
selectivity ratio at 48 h [6]: 65.4
IC50 (Human alphaherpesvirus 1 [7]): 10.1 µM

C[C@]12CC[C@H](NC(=O)CN3CCC(c4ccccc4)CC3)C[C@H]1CC[C@@H]1[C@@H]2CC[C@]2(C)[C@@H](C3=CC(=O)OC3)CC[C@]12O
CC50 at 48 h [1]: 112 µM
IC50 (Human alphaherpesvirus 2): 0.49 µM
IC50 (HCT-8): 0.3 µM
selectivity ratio at 48 h [2]: 228
IC50 [8]: 6.59 µM
IC50 (LNCaP): 1.72 µM
IC50 (Human alphaherpesvirus 1 [3]): 0.2 µM
IC50 (NCI-H460): 0.32 µM
selectivity ratio at 48 h [5]: 254
IC50 (PC-3): 0.7 µM
IC50 (A549): 1.43 µM
selectivity ratio at 48 h [6]: 560
IC50 (Human alphaherpesvirus 1 [7]): 0.44 µM
